HNF4A DNA FP: change in binding of human HNF4 alpha to DNA; P41235; HNF4a-FITC DNA binding, fluorescence polarization, 1 h; activity change, % at 10 µM; hit rate 0.3% among 360,000; in the data active = activity change above about 30%, passing the limit was not always enough
Target sequence (P41235 whole entry, looked up): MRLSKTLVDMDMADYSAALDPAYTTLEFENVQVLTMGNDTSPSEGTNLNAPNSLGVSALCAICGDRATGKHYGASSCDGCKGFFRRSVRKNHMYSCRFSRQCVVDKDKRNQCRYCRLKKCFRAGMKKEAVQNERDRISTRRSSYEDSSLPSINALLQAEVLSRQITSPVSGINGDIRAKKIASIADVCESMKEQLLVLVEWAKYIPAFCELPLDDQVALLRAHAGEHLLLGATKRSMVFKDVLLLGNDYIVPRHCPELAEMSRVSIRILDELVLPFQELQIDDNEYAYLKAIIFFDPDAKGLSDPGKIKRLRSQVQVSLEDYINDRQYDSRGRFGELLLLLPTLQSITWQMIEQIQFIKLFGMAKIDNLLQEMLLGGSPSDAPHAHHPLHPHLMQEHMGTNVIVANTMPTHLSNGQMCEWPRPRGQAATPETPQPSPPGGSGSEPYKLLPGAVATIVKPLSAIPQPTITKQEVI
PREPL inhibitor: inhibits the human prolyl oligopeptidase-like enzyme; recombinant PREPL, fluorescence polarization activity-based probe; inhibition, % at 5.96 µM; hit rate 0.68% among 320,000; Q4J6C6; in the data active = inhibition above about 43%;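 note: 0% = enzyme with DMSO and 100% = wells lacking enzyme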
Rpn11 inh: inhibitors of human proteasome Rpn11 | O00487 | human 26S proteasome, Ub4-pepOG fluorescence polarization; 20S core pre-blocked with epoxomicin | inhibition, % at 20 µM | hit rate 0.59% among 360,000 | AID 588493;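 active = inhibition at 20 µM, scaled to each plate's controls, above about 33%, limit read from the data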
Neddyl block: inhibitors of human cullin neddylation; P61081+Q13564; TR-FRET cullin neddylation, biochemical; inhibition, % at 25 µM; hit rate 0.58% among 360,000; in the data active = inhibition above about 36%
Tb MetRS inh: blocks T. brucei methionyl-tRNA synthetase activity; purified T. brucei MetRS, ATP depletion, Kinase-Glo luminescence; inhibition, % at 11.9 µM; hit rate 0.4% among 360,000;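 active = inhibition above a per-plate cutoff of the control wells' mean inhibition plus 3 SD, cut at about 5.5% in these data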;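 note: 0% = DMSO wells median and 100% = median of wells with control inhibitor compound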
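Material: T. brucei methionyl-tRNA synthetase, purified; reagent: substrates ATP, L-methionine and bulk Escherichia coli tRNA; dosing: 11.9 µM single point; timing: 15 min plus 2 h at 25 °C; detection: luminescence of leftover ATP; evaluation: % inhibition; control set: DMSO-only wells as low control; replicates: singlicate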
CSN deneddyl inh: blocks human CSN-mediated cullin deneddylation | Q92905 | Purified CSN, SCF-Nedd8-OG deneddylation, fluorescence polarization | inhibition, % at 12.5 µM | hit rate 0.38% among 360,000;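 active = pattern-corrected inhibition above about 35%, with an unprinted fluorescence ratio check between 0.5 and 1.5, limit read from the data, passing the limit was not always enough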;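 note: 0% = enzyme with substrate and 100% = substrate without enzyme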
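assay system = purified human Csn5 enzyme expressed in HEK293T cells | amount = 0.24 nM enzyme | buffer or medium = Tris/NaCl/DTT buffer, pH 7.5 | reagent = 10 nM SCFSkp2-Nedd8OG | compound = one concentration, 12.5 µM, 0.25% DMSO | times = 90 min reaction at room temperature | signal = FP | read-out basis = % inhibition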
CSN5 deneddyl: Csn5 (human) deneddylation inhibition, single-concentration validation; shares compounds with CSN deneddyl inh; Csn5 deneddylation of SCF-Nedd8OG, fluorescence polarization, 90 min; inhibition, % at 16.6 µM; hit rate 62% among 540; in the data active = inhibition above about 50%;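 note: 0% = DMSO with enzyme and 100% = no enzyme wells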
MMP2 cntr CSN: MMP-2 (human) inhibition, counter-screen for CSN hits; shares compounds with CSN deneddyl inh; recombinant MMP-2, FRET substrate fluorescence, 60 min; inhibition, % at 16.6 µM; hit rate 33% among 540; AID 720655;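 active = corrected plate-normalized z-score of 5 or more, or -5 or less, or inhibition of 15% or more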;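 note: plate controls were DMSO wells with enzyme for no effect and buffer wells lacking MMP-2 for full effect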
Thrombin cntr: blocks bovine thrombin in a CSN deneddylation counter-screen; shares compounds with CSN deneddyl inh; bovine thrombin cleavage of Ub4-pepOG, fluorescence polarization; inhibition, % at 16.6 µM; hit rate 49% among 540;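 active = inhibition at or above a set limit, with a fluorescence interference ratio between 0.5 and a set maximum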
HNF4a DNA conf: change in binding of human HNF4 alpha to DNA, retest; AID 1224897; activity change, % at 12.5 µM; shares compounds with HNF4A DNA FP; HNF4A-FITC DNA binding, fluorescence polarization, 1 h; hit rate 99% among 210; call rule not given here
Active calls of the source: *; nt = no result given. An excerpt weighted towards active compounds, which were near 2.4% of everything screened.

SMILES | HNF4A DNA FP | PREPL inhibitor | Rpn11 inh | Neddyl block | Tb MetRS inh | CSN deneddyl inh | MMP2 cntr CSN | Thrombin cntr | HNF4a DNA conf | others
COc1cccc(N2C(=O)/C(=C/c3ccc(C)o3)C(=O)NC2=S)c1 | 11.0 | -4.3 | nt | -4.8 | 0.0 | 37.3* | 31.6* | 26.4* | nt | CSN5 deneddyl=87.8*
CCN(CC)c1ccc(/C=C2/C(=O)NC(=O)N(Cc3ccco3)C2=O)cc1 | 2.4 | -10.9 | 33.3 | -5.9 | -0.4 | 63.1* | 19.2* | 0.3 | nt | CSN5 deneddyl=56.0*
O=c1[nH]c(=O)n(Cc2ccccc2)c(O)c1C=NCCCO | 34.7* | -5.3 | nt | 10.7 | -1.1 | 31.1 | nt | nt | 61.3*
Cc1ccccc1CN1Cc2cnnn2-c2ccccc2C1C#N (configuration not stated) | 0.9 | nt | -0.2 | -10.3 | 0.3 | 1.8 | nt | nt | nt
O=c1[nH]c(=S)n(-c2ccccc2)c(O)c1/C=N/N1CCCCC1c1cccnc1 (configuration not stated) | 36.1* | -2.1 | nt | -4.5 | 0.0 | 36.7* | nt | nt | 60.7*
CSCCC(c1nnnn1-c1ccc2c(c1)OCCO2)N1CCC2(CC1)C(=O)NCN2c1ccccc1 (configuration not stated) | 2.8 | nt | -3.1 | 6.9 | 0.2 | 0.2 | nt | nt | nt
O=C(N/N=C/c1c(O)n(-c2cccc3ccccc23)c(=O)[nH]c1=O)c1ccncc1 | 38.9* | 1.9 | nt | 11.2 | 0.3 | 31.6 | nt | nt | 48.8*
CCCCCCC(=O)N/N=C/c1c(O)n(C(C)CC)c(=S)[nH]c1=O (configuration not stated) | 3.4 | 6.7 | 29.0 | 33.5 | -0.2 | 2.2 | nt | nt | nt
O=C(O)C(O)(c1ccc(Cl)cc1)C1(O)CCCC1 (configuration not stated) | -0.3 | nt | -0.8 | -4.7 | 0.2 | 2.8 | nt | nt | nt
Cc1cc(C)cc(N2C(=O)/C(=C\c3ccc(N4CCN(C)CC4)o3)C(=O)NC2=S)c1 | 121.3 | -3.0 | nt | 1.0 | -0.2 | 75.6* | -48.3* | -59.0 | nt | CSN5 deneddyl=102.7*
COc1ccc(N2C(=O)/C(=C/c3ccc(N(C)C)o3)C(=O)NC2=S)cc1 | 126.3 | -3.2 | nt | 0.7 | -0.2 | 24.3 | nt | nt | nt
CN(C)c1ccc(/C=C/c2cc[n+](C)c3ccccc23)cc1 | 3.0 | nt | 6.3 | -9.6 | -0.3 | 4.6 | nt | nt | nt

High-throughput results: PubChem, several laboratories
